Measured values as given in ChEMBL document CHEMBL1138351, “Small, potent, and selective diaryl phosphonate inhibitors for urokinase-type plasminogen activator with in vivo antimetastatic properties” (J Med Chem, 2007).
The source made the active and inactive calls. The calls are words filed in the database; no cut-off is given here.

How the values were obtained:
[1] = molecular target: T1, Prothrombin (Homo sapiens, UniProt P00734); experiment: Inhibition of human thrombin
How it was run: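 Human plasma thrombin was assayed at 37 °C in Tris pH 8.3. […] Initial rate was read at 405 nm, in duplicate. IC50 was obtained from a four-parameter logistic fit.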

[2] = molecular target: T2, Coagulation factor X (Homo sapiens, UniProt P00742); experiment: Inhibition of factor 10a
How it was run: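 Human factor Xa (FX activated with Russell's viper venom) at about 5 mU was preincubated with inhibitor (0–250 µM final) for 15 min at 37 °C. […] IC50 came from a four-parameter logistic fit.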

[3] = molecular target: T3, Urokinase-type plasminogen activator (Homo sapiens, UniProt P00749)
[4] = species: Homo sapiens; experiment: Selectivity index, ratio of IC50 for human plasmin to IC50 for human uPA
How it was run: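 Selectivity index is IC50(plasmin)/IC50(uPA). Plasmin: human plasma-derived, about 5 mU, 580 µM S-2366, Tris pH 7.4. uPA: human, about 1 mU, 250 µM S-2444, 50 mM Tris pH 8.8. Both had 15 min preincubation at 37 °C, 405 nm initial rates in duplicate, and a four-parameter logistic fit.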

[5] = species: Homo sapiens; experiment: Selectivity index, ratio of IC50 for human recombinant tPA to IC50 for human uPA
[6] = molecular target: T1, Prothrombin; experiment: Inhibition of human thrombin at 250 uM
How it was run: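 Human plasma thrombin was assayed at 37 °C in Tris pH 8.3. IC50 was obtained from a four-parameter logistic fit.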

[7] = species: Homo sapiens; experiment: Selectivity index, ratio of IC50 for human factor 10a to IC50 for human uPA
[8] = species: Homo sapiens; experiment: Selectivity index, ratio of IC50 for human thrombin to IC50 for human uPA
How it was run: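 Selectivity index is IC50(thrombin)/IC50(uPA). Thrombin: human plasma-derived, about 5 mU, 580 µM S-2366, Tris pH 8.3. uPA: human, about 1 mU, 250 µM S-2444, 50 mM Tris pH 8.8. Both had 15 min preincubation at 37 °C, 405 nm initial rates in duplicate, and a four-parameter logistic fit.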

[9] = molecular target: T2, Coagulation factor X; experiment: Inhibition of factor 10a at 250 uM
[10] = molecular target: Tissue-type plasminogen activator (Homo sapiens, UniProt P00750); experiment: Inhibition of human recombinant tPA
[11] = molecular target: Plasminogen (Homo sapiens, UniProt P00747); experiment: Inhibition of human plasmin
How it was run: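 Plasmin from human plasma at about 5 mU was preincubated with inhibitor (0–250 µM final) for 15 min at 37 °C. Substrate was S-2366 at 580 µM in Tris pH 7.4. Initial rate was read at 405 nm, in duplicate. IC50 came from a four-parameter logistic fit.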

[12] = molecular target: T3, Urokinase-type plasminogen activator; remark: listed apart in the source
[13] = molecular target: T2, Coagulation factor X; experiment: Inhibition of factor 10a at 62 uM
[14] = molecular target: T1, Prothrombin; experiment: Inhibition of thrombin at 100 uM

Tissue-type plasminogen activator, sequence (P00750 whole entry): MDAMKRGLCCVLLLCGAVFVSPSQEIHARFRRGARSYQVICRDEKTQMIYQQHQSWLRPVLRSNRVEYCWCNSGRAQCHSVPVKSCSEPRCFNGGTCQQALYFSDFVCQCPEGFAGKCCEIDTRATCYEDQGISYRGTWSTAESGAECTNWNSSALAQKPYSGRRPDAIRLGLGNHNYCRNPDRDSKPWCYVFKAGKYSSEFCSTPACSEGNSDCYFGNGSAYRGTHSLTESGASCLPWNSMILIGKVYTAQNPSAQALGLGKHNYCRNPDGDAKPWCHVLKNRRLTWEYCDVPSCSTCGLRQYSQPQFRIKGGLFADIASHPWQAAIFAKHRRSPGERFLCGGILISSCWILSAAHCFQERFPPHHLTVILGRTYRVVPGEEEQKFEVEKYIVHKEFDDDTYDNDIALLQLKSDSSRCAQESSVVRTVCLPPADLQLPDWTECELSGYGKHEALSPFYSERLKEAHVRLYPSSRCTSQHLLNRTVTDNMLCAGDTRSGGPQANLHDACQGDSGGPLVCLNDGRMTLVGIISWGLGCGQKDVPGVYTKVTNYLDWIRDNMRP
Plasminogen, sequence (P00747 97-580 limits assumed): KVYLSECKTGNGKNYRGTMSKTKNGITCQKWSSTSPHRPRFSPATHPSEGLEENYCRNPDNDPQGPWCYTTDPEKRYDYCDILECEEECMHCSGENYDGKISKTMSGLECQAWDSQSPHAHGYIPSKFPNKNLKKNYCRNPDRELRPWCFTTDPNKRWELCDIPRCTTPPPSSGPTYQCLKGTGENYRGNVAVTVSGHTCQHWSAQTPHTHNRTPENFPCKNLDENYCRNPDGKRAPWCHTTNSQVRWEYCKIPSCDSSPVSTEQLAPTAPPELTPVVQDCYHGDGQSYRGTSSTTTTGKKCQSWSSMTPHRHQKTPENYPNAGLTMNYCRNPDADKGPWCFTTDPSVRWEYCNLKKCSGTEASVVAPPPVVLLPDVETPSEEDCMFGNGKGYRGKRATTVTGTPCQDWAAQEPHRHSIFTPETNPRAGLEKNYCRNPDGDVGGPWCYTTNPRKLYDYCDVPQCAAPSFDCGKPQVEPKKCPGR
Plasminogen, sequence (P00747 581-810 limits assumed): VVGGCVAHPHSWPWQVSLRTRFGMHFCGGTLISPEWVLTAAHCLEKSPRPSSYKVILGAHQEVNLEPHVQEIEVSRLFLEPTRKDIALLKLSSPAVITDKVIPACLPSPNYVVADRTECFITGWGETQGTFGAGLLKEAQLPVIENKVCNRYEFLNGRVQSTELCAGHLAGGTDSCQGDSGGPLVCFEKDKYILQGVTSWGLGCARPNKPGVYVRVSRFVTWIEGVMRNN
T2 sequence (P00742 41-179 limits assumed): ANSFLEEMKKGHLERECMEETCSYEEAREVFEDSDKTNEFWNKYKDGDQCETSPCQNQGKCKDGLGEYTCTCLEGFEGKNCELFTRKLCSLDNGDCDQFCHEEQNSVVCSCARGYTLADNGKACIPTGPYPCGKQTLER
T2 sequence (P00742 235-488 limits assumed): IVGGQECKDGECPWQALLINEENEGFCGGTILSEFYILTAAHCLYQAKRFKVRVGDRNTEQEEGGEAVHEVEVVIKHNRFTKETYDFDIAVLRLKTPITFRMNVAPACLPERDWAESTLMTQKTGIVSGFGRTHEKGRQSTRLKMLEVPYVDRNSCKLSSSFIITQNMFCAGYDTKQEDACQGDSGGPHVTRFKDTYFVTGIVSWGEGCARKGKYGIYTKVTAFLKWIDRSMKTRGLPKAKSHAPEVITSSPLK

In the case of CS(=O)(=O)NC(Cc1ccc(NC(=N)N)cc1)P(=O)(Oc1ccccc1)Oc1ccccc1 (stereo not drawn), the IC50 [1] is reported as 125 µM, the IC50 [2] is reported as 250 µM and the Kapp [3] is reported as 140000 M⁻¹ s⁻¹.
With CC(C)c1cc(C(C)C)c(S(=O)(=O)NC(Cc2ccc(NC(=N)N)cc2)P(=O)(Oc2ccccc2)Oc2ccccc2)c(C(C)C)c1 (stereo not drawn) the Ratio IC50 [4] was 500, the Ratio IC50 [5] was 60 and the inhibition [6] was 60%. It also gave a Ratio IC50 [7] of 80 and a Kapp [3] of 1600 M⁻¹ s⁻¹.
In the case of CC(=O)Nc1ccc(OP(=O)(Oc2ccc(NC(C)=O)cc2)C(Cc2ccc(NC(=N)N)cc2)NC(=O)OCc2ccccc2)cc1 (stereo not drawn), the Ratio IC50 [4] is reported as 200, the Ratio IC50 [5] is reported as 1700 and the Ratio IC50 [8] is reported as 90. It also gave a Ratio IC50 [7] of 23000 and a Kapp [3] of 80000 M⁻¹ s⁻¹.
CC(=O)Nc1ccc(OP(=O)(Oc2ccc(NC(C)=O)cc2)C(Cc2ccc(NC(=N)N)cc2)NS(C)(=O)=O)cc1 (stereo not drawn) was tested, and the Ratio IC50 [4] was 550, the Ratio IC50 [5] was 1000 and the inhibition [9] was 55%. The Ratio IC50 [8] was 700 and the Kapp [3] was 210000 M⁻¹ s⁻¹.
Compound N=C(N)c1ccc(CC(NC(=O)OCc2ccccc2)P(=O)(Oc2ccccc2)Oc2ccccc2)cc1 (stereo not drawn) has an inhibition [9] of 65% and a Kapp [3] of 2000 M⁻¹ s⁻¹.
In the case of N=C(N)NCCCC(NC(=O)OCc1ccccc1)P(=O)(Oc1ccccc1)Oc1ccccc1 (stereo not drawn), the Ratio IC50 [4] is reported as 35, the IC50 [10] is reported as 44 µM and the Ratio IC50 [5] is reported as 50. It also gave an IC50 [11] of 30 µM, an IC50 [1] of 0.78 µM and an inhibition [9] of 70%. The Ratio IC50 [8] was 0.9, the IC50 [12] was 840 nM and the Kapp [3] was 100 M⁻¹ s⁻¹.
Work on N=C(N)c1ccc(CCC(NC(=O)OCc2ccccc2)P(=O)(Oc2ccccc2)Oc2ccccc2)cc1 (stereo not drawn) yielded a Ratio IC50 [4] of 7, a Ratio IC50 [5] of 70 and a Ratio IC50 [8] of 20. It also gave a Ratio IC50 [7] of 15 and a Kapp [3] of 140 M⁻¹ s⁻¹.
C[C@H](NC(=O)[C@@H](CO)NS(=O)(=O)Cc1ccccc1)C(=O)NC(Cc1ccc(NC(=N)N)cc1)P(=O)(Oc1ccccc1)Oc1ccccc1 (stereo partly drawn) showed an IC50 [2] of 33.5 µM and an IC50 [12] of 4 nM.
Work on N=C(N)Nc1ccc(CC(NS(=O)(=O)c2cccc3ccccc23)P(=O)(Oc2ccccc2)Oc2ccccc2)cc1 (stereo not drawn) yielded a Kapp [3] of 7300 M⁻¹ s⁻¹.
Work on N=C(N)Nc1ccc(CNC(=O)OCc2ccccc2)cc1 yielded a Ki [10] of over 1000 µM, a Ki [11] of over 1000 µM and a Ki [1] of over 1 mM. It also gave a Ki [2] of over 1 mM.
N=C(N)c1ccc(C(NC(=O)OCc2ccccc2)P(=O)(Oc2ccccc2)Oc2ccccc2)cc1 (stereo not drawn) was tested, and the Kapp [3] was 43 M⁻¹ s⁻¹.
CCOC(=O)NC(Cc1ccc(NC(=N)N)cc1)P(=O)(Oc1ccccc1)Oc1ccccc1 (stereo not drawn) showed a Kapp [3] of 40000 M⁻¹ s⁻¹.
In the case of N=C(N)Nc1ccc(CC(NC(=O)OCc2ccccc2)P(=O)(Oc2ccccc2)Oc2ccccc2)cc1 (stereo not drawn), the Kapp [3] is reported as 42000 M⁻¹ s⁻¹.
In the case of CC(=O)NC(Cc1ccc(NC(=N)N)cc1)P(=O)(Oc1ccccc1)Oc1ccccc1 (stereo not drawn), the IC50 [12] is reported as 7.2 nM and the Kapp [3] is reported as 1.4e+06 M⁻¹ s⁻¹.
N=C(N)Nc1ccc(CC(NS(=O)(=O)Cc2ccccc2)P(=O)(Oc2ccccc2)Oc2ccccc2)cc1 (stereo not drawn) showed an inhibition [13] of 59% and a Kapp [3] of 19000 M⁻¹ s⁻¹.
Compound N=C(N)Nc1ccc(CC(NC(=O)c2ccccc2)P(=O)(Oc2ccccc2)Oc2ccccc2)cc1 (stereo not drawn) has a Kapp [3] of 2400 M⁻¹ s⁻¹.
In the case of C[C@H](NC(=O)[C@@H](CO)NS(=O)(=O)Cc1ccccc1)C(=O)NCc1ccc(NC(=N)N)cc1, the Activity [14] is reported as “inactive”, the Ki [10] is reported as over 2.5 µM and the Ki [11] is reported as 40 µM. For the same compound, the Ki [12] was 16 nM.
